Fewer inactive variants are shown than the library holds.
B1: tRNA (parent)
chain: GUUCCGUUGGCGUAAUGGUAACGCGUCUCCCUCCUAAGGAGAAGACUGCGGGUUCGAGUCCCGUACGGAACG

Variants of: B1
Test: yeast fitness relative to wild type (ratio to wild type); higher = fitter; tRNA-Arg(CCU), competitive growth, 37 C, YPD
Summary of the method: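 For this measurement, the tRNA-Arg(CCU) gene was varied by chemical synthesis at a 3% per-site mutation rate across 69 sites, and each variant was placed at the native genomic locus in Saccharomyces cerevisiae. The pooled strains went through a 24-hour competition in YPD at 37°C in six parallel replicates, with amplicons from start and end populations read by 100-nucleotide paired-end sequencing. Darwinian fitness relative to wild type followed from the change in each genotype's frequency. Genotypes needed ≥ 100 starting reads, and estimates < 0.5 were set to 0.5.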

**Q.** With C27G U28A A65U as the variant, how does the yeast fitness read?
**A.** ≤ 0.5

**Q.** With C5U G10A A14C as the variant, how does the yeast fitness read?
**A.** 0.6

**Q.** Which yeast fitness does the source give for C31U G51A G56C G67C here?
**A.** 0.526

**Q.** For C5U C11A A20C C22G C30U C31G, which yeast fitness is on record?
**A.** ≤ 0.5

**Q.** Which yeast fitness does the source give for C5A G17A A36G here?
**A.** ≤ 0.5

**Q.** Which yeast fitness does the source give for A45C A65G C66U here?
**A.** 0.679

**Q.** With C11A U53A C62G as the variant, how does the yeast fitness read?
**A.** ≤ 0.5

**Q.** With C4U C31G A45C C49A as the variant, how does the yeast fitness read?
**A.** ≤ 0.5

**Q.** With C11A C62G G63A as the variant, how does the yeast fitness read?
**A.** ≤ 0.5

**Q.** Which yeast fitness does the source give for G38C here?
**A.** 0.806

**Q.** With C11A A21C C55U C62U G67C as the variant, how does the yeast fitness read?
**A.** 0.529

**Q.** Which yeast fitness does the source give for U26C C33G U59C here?
**A.** 0.515

**Q.** Which yeast fitness does the source give for A20U A21G C27G here?
**A.** ≤ 0.5

**Q.** Which yeast fitness does the source give for A15C C27U G63A here?
**A.** ≤ 0.5

**Q.** With C5U A21G C27U G41A C66A as the variant, how does the yeast fitness read?
**A.** ≤ 0.5

**Q.** With G9A C11A A20U G23A G51A as the variant, how does the yeast fitness read?
**A.** ≤ 0.5

**Q.** With U2A U16G as the variant, how does the yeast fitness read?
**A.** 1.03

**Q.** For C27U C55U G67C, which yeast fitness is on record?
**A.** 0.572

**Q.** Which yeast fitness does the source give for C29G G67A here?
**A.** 0.565

**Q.** For C31G G41A U53C, which yeast fitness is on record?
**A.** 0.52

**Q.** For G10A U32A G48A, which yeast fitness is on record?
**A.** ≤ 0.5

**Q.** For C22U A40U U47C, which yeast fitness is on record?
**A.** 0.544

**Q.** With C33U C55A C66U as the variant, how does the yeast fitness read?
**A.** 0.562

**Q.** For G17A C22U C46U C66U A70C, which yeast fitness is on record?
**A.** ≤ 0.5

**Q.** For U16A A37G G39A C49A G50A G68C, which yeast fitness is on record?
**A.** 0.531

**Q.** For G39C G52A, which yeast fitness is on record?
**A.** 0.76

**Q.** Which yeast fitness does the source give for G38C C62U A65G here?
**A.** 0.502

**Q.** Which yeast fitness does the source give for C29A C49U G63A here?
**A.** ≤ 0.5

**Q.** With U19C C24U C27G G38C A57U C60A C62G as the variant, how does the yeast fitness read?
**A.** ≤ 0.5

**Q.** For U2C C66A, which yeast fitness is on record?
**A.** 0.611

**Q.** Which yeast fitness does the source give for A37C A40U G51A here?
**A.** 0.538

**Q.** For U2C A40G, which yeast fitness is on record?
**A.** 0.984

**Q.** Which yeast fitness does the source give for G6A G48C here?
**A.** 0.884

**Q.** With C4U C46G as the variant, how does the yeast fitness read?
**A.** 0.981

**Q.** Which yeast fitness does the source give for C5U A42G A65C here?
**A.** 0.596

**Q.** Which yeast fitness does the source give for C34G G41C C49U here?
**A.** 0.684

**Q.** For U13C C22U C30U, which yeast fitness is on record?
**A.** ≤ 0.5

**Q.** For C11A A15G C22G C61U, which yeast fitness is on record?
**A.** ≤ 0.5

**Q.** Which yeast fitness does the source give for A20C G25C A40U here?
**A.** 0.605

**Q.** Which yeast fitness does the source give for U2A G50A here?
**A.** 0.858

**Q.** Which yeast fitness does the source give for C4G G6C A43U G48A C66G here?
**A.** 0.512

**Q.** For U3G A36G G52A C66A A69U, which yeast fitness is on record?
**A.** ≤ 0.5

**Q.** Which yeast fitness does the source give for U8C C55G here?
**A.** 0.671

**Q.** For G18C C30U U32A C34G A45C U47G A57G, which yeast fitness is on record?
**A.** 0.688

**Q.** Which yeast fitness does the source give for U16A U54C here?
**A.** 0.849

**Q.** With U2A C11U G17A C29G C31G A37C C66A as the variant, how does the yeast fitness read?
**A.** ≤ 0.5

**Q.** With G17A C22G C29U G51C C55G as the variant, how does the yeast fitness read?
**A.** ≤ 0.5

**Q.** For U8C G12A A21C, which yeast fitness is on record?
**A.** ≤ 0.5

**Q.** Which yeast fitness does the source give for G17C U28A C34G G38A G51A here?
**A.** 0.512

**Q.** For U2A A57G, which yeast fitness is on record?
**A.** 0.897

**Q.** For G18C C31G C55G A57C, which yeast fitness is on record?
**A.** ≤ 0.5

**Q.** For C22G C30U U54C, which yeast fitness is on record?
**A.** 0.554

**Q.** For G18A C34A, which yeast fitness is on record?
**A.** ≤ 0.5

**Q.** For U2A C4U U8G C22G U47A A70C, which yeast fitness is on record?
**A.** ≤ 0.5

**Q.** Which yeast fitness does the source give for U13C A15C G48A here?
**A.** ≤ 0.5

**Q.** With C29A A40U U47A as the variant, how does the yeast fitness read?
**A.** 0.772

**Q.** With C5U A42C G67U as the variant, how does the yeast fitness read?
**A.** 0.69

**Q.** For A43C C49U, which yeast fitness is on record?
**A.** 0.964

**Q.** For C24U C55U, which yeast fitness is on record?
**A.** 0.854

**Q.** For A20U U28C G44A C46U G48A C49U C60G C62A C66G, which yeast fitness is on record?
**A.** ≤ 0.5

**Q.** For G17U A57G A69C, which yeast fitness is on record?
**A.** ≤ 0.5

**Q.** For C29A C31U A37U A65G, which yeast fitness is on record?
**A.** ≤ 0.5

**Q.** With C11U G58U C61A as the variant, how does the yeast fitness read?
**A.** ≤ 0.5

**Q.** With C27A C61U C66U as the variant, how does the yeast fitness read?
**A.** ≤ 0.5

**Q.** With G10C A37C A42U as the variant, how does the yeast fitness read?
**A.** ≤ 0.5

**Q.** With C27U C31U C55U as the variant, how does the yeast fitness read?
**A.** 0.643

**Q.** Which yeast fitness does the source give for G23A C62U A65C here?
**A.** 0.582

**Q.** For U32C U35C C49U, which yeast fitness is on record?
**A.** 0.659

**Q.** For U7A C11U A65U, which yeast fitness is on record?
**A.** 0.682

**Q.** With C27G A43G as the variant, how does the yeast fitness read?
**A.** 0.636

**Q.** Which yeast fitness does the source give for C11G C66U here?
**A.** 0.615

**Q.** With G6A C22G A40C G41C G68C as the variant, how does the yeast fitness read?
**A.** ≤ 0.5

**Q.** With U28G G44C G48C as the variant, how does the yeast fitness read?
**A.** 0.556

**Q.** For C5G G17C, which yeast fitness is on record?
**A.** 0.651

**Q.** For G6A U8C A14U, which yeast fitness is on record?
**A.** 0.564

**Q.** Which yeast fitness does the source give for C5G U19G C22U A43G C49G here?
**A.** ≤ 0.5

**Q.** Which yeast fitness does the source give for G9C C22U U26C G58C G68U here?
**A.** ≤ 0.5

**Q.** For A42G C62A C66U, which yeast fitness is on record?
**A.** 0.614

**Q.** Which yeast fitness does the source give for A36G A37U G67A here?
**A.** ≤ 0.5

**Q.** Which yeast fitness does the source give for C4U U13A A14U C29U A37G U59C G68C here?
**A.** ≤ 0.5

**Q.** With C30G C33G C60G C62U as the variant, how does the yeast fitness read?
**A.** ≤ 0.5

**Q.** Which yeast fitness does the source give for C11U A45U C66A here?
**A.** 0.659

**Q.** With C55U G58A as the variant, how does the yeast fitness read?
**A.** 0.642
